Assay results of several laboratories.
Each line is one published result; the experiments were not run side by side.
PDGFRA D842V: Platelet-derived growth factor receptor alpha (PDGFRA, Homo sapiens, UniProt P16234, D842V)
PDGFRA V561D: Platelet-derived growth factor receptor alpha (PDGFRA, Homo sapiens, UniProt P16234, V561D)
PDGFRA: Platelet-derived growth factor receptor alpha (PDGFRA, Homo sapiens, UniProt P16234)

CNC(=O)c1cc(Oc2ccc(NC(=O)Nc3ccc(Cl)c(C(F)(F)F)c3)cc2)ccn1 — inhibition (PDGFRA D842V; enzyme activity; inhibitor; 0.3 µM): 86%
COc1cc(-c2cc(-c3ccc(N4CCNCC4)cc3)cnc2N)cc(OC)c1OC — inhibition (PDGFRA V561D; enzyme activity; inhibitor; 1 µM): 86%
Cc1cc(NC(=O)c2cccc3cc(-c4cccc5[nH]nc(N)c45)ccc23)ccc1F — activity vs control (PDGFRA V561D; enzyme activity; inhibitor; 0.1 µM): 4%
Cc1ccc(C(=O)NCc2ccsc2)cc1C#Cc1cn(C(C)C)c2ncnc(N)c12 — activity vs control (PDGFRA D842V; enzyme activity; inhibitor; 1 µM): 2%
Cn1nc(C(=O)NCc2ccc(C(=O)O)cc2)cc1-c1ccc2[nH]ccc2c1 — remaining binding (PDGFRA; cell-free assay; competition with immobilised ligand; 0.1 µM): 100%
Cc1cnc(NC2CCOCC2)nc1-n1cnc(C(=O)NC(CN)c2cc(F)cc(Cl)c2)c1 (stereo not drawn) — remaining activity (PDGFRA V561D; enzyme activity; inhibitor; radiometric; 1 µM): 100%
CCCOc1ccc(OC)c(F)c1C(=O)c1ccc(C(=O)N[C@@H]2CNC[C@H]2NC(=O)c2ccc3[nH]ncc3c2)cc1 — remaining activity (PDGFRA; enzyme activity; inhibitor; 10 µM): 89%
NS(=O)(=O)c1cc(NC(=O)Cc2ccccc2)ccc1Oc1cccc(Cl)c1 — remaining binding (PDGFRA; cell-free assay; competition with immobilised ligand; 1 µM): 80%
Cc1ccc(NC(=O)c2ccc(C)c(C(F)(F)F)c2)cc1C#Cc1nn(C2CCC(O)CC2)c2ncnc(N)c12 (stereo not drawn) — remaining activity (PDGFRA D842V; enzyme activity; inhibitor; 10 µM): 0%
